From ChEMBL document CHEMBL1128315, “1-(Fluorobenzyl)-4-amino-1H-1,2,3-triazolo[4,5-c]pyridines: synthesis and anticonvulsant activity” (1995)

How the values were obtained:
Rattus norvegicus [1] = experiment: Anticonvulsant activity against maximal electroshock-induced seizures in Wistar rats following i.p. administration.; type: functional; details: ip
In short: (§1)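 Male Charles River Wistar rats; maximal electroshock seizure test. Compounds given as solutions or fine dispersions in water or 0.5% methyl cellulose, micronized if not fully soluble. ED50 is the dose protecting 50% against hind limb extension, calculated by Miller–Tainter. Values with a standard error used four doses, at least 12 rats each. Values without one used three doses, six rats each.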

Rattus norvegicus [2] = experiment: Anticonvulsant activity against maximal electroshock-induced seizures in Wistar rats following p.o. administration.; type: functional; details: po; in short: as §1

Row | SMILES | ED50 (Rattus norvegicus [1]) [mg/kg] | ED50 (Rattus norvegicus [2]) [mg/kg]
1 | CC(C)Nc1nccc2c1nnn2Cc1ccccc1F.Cl | 14.2 | > 25
2 | Cl.Nc1nccc2c1nnn2Cc1cc(F)ccc1F | 18 | –
3 | CNc1nccc2c1nnn2Cc1ccccc1C(F)(F)F.Cl | > 25 | –
4 | CNc1nccc2c1nnn2Cc1cc(F)ccc1F.Cl | 5 | –
5 | Cl.Fc1ccccc1Cn1nnc2c(NCC3CC3)nccc21 | 40 | –
6 | Cl.Fc1ccccc1Cn1nnc2c(NC3CC3)nccc21 | 5.6 | –
7 | CNc1nccc2c1nnn2Cc1ccccc1F.Cl | 4.6 | 4.6
8 | CCCNc1nccc2c1nnn2Cc1ccccc1F.Cl | 14.4 | > 25
9 | CCNc1nccc2c1nnn2Cc1ccccc1F.Cl | 8 | 10
10 | O=C1NC(=O)C(c2ccccc2)(c2ccccc2)N1 [PHENYTOIN] | 10 | 20
11 | CNc1nccc2c1nnn2Cc1cccc(F)c1.Cl | 10 | –
12 | CCN(C)c1nccc2c1nnn2Cc1ccccc1F.Cl | > 25 | –
13 | Cl.Nc1nccc2c1nnn2Cc1ccccc1 | 8.7 | 20
14 | CNc1ncnc2c1ncn2Cc1ccccc1F [BW-A78U] | 1.7 | 2.5
15 | CNc1nccc2c1nnn2Cc1ccccc1.Cl | 6.3 | 10
16 | CNc1nccc2c1nnn2Cc1ccc(F)cc1.Cl | 17 | –
17 | Cl.Nc1nccc2c1nnn2Cc1ccccc1F | 28.4 | 11.5
